Data as given in ChEMBL document CHEMBL1143616, “Potent and selective Aurora inhibitors identified by the expansion of a novel scaffold for protein kinase inhibition” (J Med Chem, 2005).

Legend:
Aurora kinase A = target: T1, Aurora kinase A (Homo sapiens, UniProt O14965); test: Inhibition of Aurora kinase A
T1 sequence (O14965 whole entry): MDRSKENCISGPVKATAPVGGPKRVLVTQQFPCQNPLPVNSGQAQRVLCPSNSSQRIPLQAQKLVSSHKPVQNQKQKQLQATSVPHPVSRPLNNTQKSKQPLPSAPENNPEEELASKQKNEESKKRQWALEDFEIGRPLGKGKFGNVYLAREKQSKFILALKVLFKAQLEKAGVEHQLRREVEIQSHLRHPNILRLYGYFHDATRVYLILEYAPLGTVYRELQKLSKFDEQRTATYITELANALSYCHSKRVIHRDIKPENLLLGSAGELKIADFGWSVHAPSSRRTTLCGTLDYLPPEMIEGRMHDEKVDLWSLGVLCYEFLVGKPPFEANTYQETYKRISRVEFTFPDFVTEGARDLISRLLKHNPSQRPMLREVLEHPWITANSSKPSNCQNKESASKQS
How it was run: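 GST-fused Aurora-A was made in insect cells and purified by GST affinity and gel filtration. Compounds were tested as 3-fold dilutions from 10 to 0.0005 µM. Reactions were stopped with EDTA and excess ATP, and substrate phosphorylation was read by streptavidin SPA bead counting.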

HCT-116 = test: Antiproliferation activity against human colon cancer cell line (HCT116); type: functional, cell-based
How it was run: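 HCT-116 cells seeded at 5000 cells/cm² in F12 with 10% FCS, 2 mM L-glutamine and penicillin/streptomycin, 37 °C, 5% CO₂. Next day, dilutions from a 10 mM DMSO stock were added to duplicate wells. After 72 h, cells were trypsinized and counted on a Multisizer 3 counter. Counts were expressed as % of untreated control wells, and IC50 was taken from a sigmoidal fit.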

HT-29 = test: Antiproliferation activity against HT-29 cell line (HT-29); conditions: Homo sapiens
HeLa = test: Antiproliferation activity against HeLa cell line; conditions: Homo sapiens
HL-60 = test: Antiproliferation activity against human HL-60 cell line
Aurora kinase B [1] = target: T2, Aurora kinase B (Homo sapiens, UniProt Q96GD4); test: Inhibitory activity against Aurora kinase B
T2 sequence (Q96GD4 whole entry): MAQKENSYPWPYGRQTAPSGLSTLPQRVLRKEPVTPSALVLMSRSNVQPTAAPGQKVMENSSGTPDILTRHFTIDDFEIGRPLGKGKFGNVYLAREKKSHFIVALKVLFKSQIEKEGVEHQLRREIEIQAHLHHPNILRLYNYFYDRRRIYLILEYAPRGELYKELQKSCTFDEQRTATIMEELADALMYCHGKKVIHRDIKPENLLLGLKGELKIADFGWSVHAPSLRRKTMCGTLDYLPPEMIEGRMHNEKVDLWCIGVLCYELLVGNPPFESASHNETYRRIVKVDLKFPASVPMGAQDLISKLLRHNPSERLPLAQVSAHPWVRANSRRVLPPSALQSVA

Aurora kinase B [2] = target: T2, Aurora kinase B; test: Inhibition of Aurora kinase B
Aurora kinase C [3] = target: T3, Aurora kinase C (Homo sapiens, UniProt Q9UQB9); test: Inhibition of Aurora kinase C
T3 sequence (Q9UQB9 whole entry): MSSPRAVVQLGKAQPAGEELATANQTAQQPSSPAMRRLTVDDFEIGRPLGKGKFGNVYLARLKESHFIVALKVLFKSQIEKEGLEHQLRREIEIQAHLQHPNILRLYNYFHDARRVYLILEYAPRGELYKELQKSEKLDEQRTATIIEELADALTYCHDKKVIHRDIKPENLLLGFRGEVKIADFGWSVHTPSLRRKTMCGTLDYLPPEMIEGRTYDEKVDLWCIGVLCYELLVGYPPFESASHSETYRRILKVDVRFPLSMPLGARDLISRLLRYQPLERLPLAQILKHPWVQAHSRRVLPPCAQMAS

A2780 = test: cells; conditions: Homo sapiens
Aurora kinase C [4] = target: T3, Aurora kinase C; test: Inhibitory activity against Aurora kinase C

SMILES: CCc1cccc(CC)c1NC(=O)N1Cc2n[nH]c(NC(=O)c3ccc(C(C)(C)C)cc3)c2C1
- IC50 (Aurora kinase A): 100 nM
- IC50 (HCT-116): 2200 nM

SMILES: CC(C)(C)c1ccc(C(=O)Nc2n[nH]c3c2CN(C(=O)c2ccco2)C3)cc1
- IC50 (Aurora kinase A): 41 nM
- IC50 (HCT-116): 2100 nM

SMILES: CC(C)(C)c1ccc(C(=O)Nc2n[nH]c3c2CN(C(=O)Cc2ccccc2)C3)cc1
- IC50 (Aurora kinase A): 130 nM
- IC50 (HCT-116): 3000 nM

SMILES: CC(C)(C)c1ccc(C(=O)Nc2[nH]nc3c2CN(C(=O)Cc2ccsc2)C3)cc1
- IC50 (Aurora kinase A): 5 nM
- IC50 (HCT-116): 2000 nM

SMILES: CN1CCN(c2ccc(C(=O)Nc3[nH]nc4c3CN(C(=O)Cc3ccsc3)C4)cc2)CC1
- IC50 (Aurora kinase A): 65 nM
- IC50 (HCT-116): 570 nM

SMILES: CN1CCN(c2ccc(C(=O)Nc3n[nH]c4c3CN(C(=O)c3ccco3)C4)cc2)CC1
- IC50 (Aurora kinase A): 160 nM
- IC50 (HCT-116): 900 nM

SMILES: CCc1cccc(CC)c1NC(=O)N1Cc2n[nH]c(NC(=O)c3ccc(N4CCN(C)CC4)cc3)c2C1 [PHA-680632]
- IC50 (HT-29): 80 nM
- IC50 (HeLa): 410 nM
- IC50 (HL-60): 130 nM
- IC50 (Aurora kinase B [1]): 135 nM
- IC50 (Aurora kinase B [2]): 135 nM
- IC50 (Aurora kinase C [3]): 120 nM
- IC50 (A2780): 110 nM
- IC50 (Aurora kinase C [4]): 120 nM
- IC50 (HCT-116): 45 nM
